Calls of active or inactive are those of the source. The rule behind the calls is not given here.
Legend:
[1] = Cytotoxicity against mouse BNL-CL2 cells at 10 uM after 48 hrs by MTT assay; assay type: functional
HT-29 [2] = assay: Cytotoxicity against human HT-29 cells after 48 hrs by MTT assay; assay type: functional, cell-based; details: HT-29, 48 h
HT-29 [3] = assay: Cytotoxicity against human HT-29 cells after 24 hrs by MTT assay; assay type: functional, cell-based; details: HT-29, 24 h
HepG2 [4] = assay: Cytotoxicity against human HepG2 cells after 24 hrs by MTT assay; assay type: functional, cell-based; details: HepG2, 24 h
HepG2 [5] = assay: Cytotoxicity against human HepG2 cells after 48 hrs by MTT assay; assay type: functional, cell-based; details: HepG2, 48 h
HepG2 [6] = assay: Induction of apoptosis in human HepG2 cells assessed as early apoptotic cells at 0.25 uM after 24 hrs using annexin-V/FITC/propidium iodide staining by flow cytometry analysis (reference value: 2.05%); assay type: functional
In short: (§1)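 HepG2 cells exposed for 24 h to 0.25, 0.5 or 1.0 µM, with vehicle alone as control. Cells then double-stained with annexin V-FITC/PI and analysed by flow cytometry. Quadrant read-out: annexin V-positive/PI-negative cells counted as early apoptotic.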

HepG2 [7] = assay: Induction of apoptosis in human HepG2 cells assessed as viable cells at 0.25 uM after 24 hrs using annexin-V/FITC/propidium iodide staining by flow cytometry analysis (reference value: 94.29%); assay type: functional; details: HepG2, 24 h, read-out: Activity; in short: as §1
HepG2 [8] = assay: Induction of apoptosis in human HepG2 cells assessed as necrotic cells at 0.25 uM after 24 hrs using annexin-V/FITC/propidium iodide staining by flow cytometry analysis (reference value: 0.51%); assay type: functional; in short: as §1
HepG2 [9] = assay: Induction of apoptosis in human HepG2 cells assessed as morphological changes at 20 uM after 24 hrs using Hoechst 33258 staining by fluorescence microscopic analysis; assay type: functional, cell-based
In short: (§2)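 HepG2 cells left untreated or exposed for 24 h, at 20 µM or at 0.5 or 1.0 µM depending on compound. Cells then stained with Hoechst 33258 and nuclear morphology examined by fluorescence microscopy at ×400.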

HepG2 [10] = assay: Induction of apoptosis in human HepG2 cells assessed as late apoptotic cells at 1 uM after 24 hrs using annexin-V/FITC/propidium iodide staining by flow cytometry analysis (reference value: 3.16%); assay type: functional; in short: as §1
HepG2 [11] = assay: Induction of apoptosis in human HepG2 cells assessed as early apoptotic cells at 1 uM after 24 hrs using annexin-V/FITC/propidium iodide staining by flow cytometry analysis (reference value: 2.05%); assay type: functional; in short: as §1
HepG2 [12] = assay: Induction of apoptosis in human HepG2 cells assessed as viable cells at 1 uM after 24 hrs using annexin-V/FITC/propidium iodide staining by flow cytometry analysis (reference value: 94.29%); assay type: functional; details: HepG2, 24 h, read-out: Activity; in short: as §1
HepG2 [13] = assay: Induction of apoptosis in human HepG2 cells assessed as necrotic cells at 1 uM after 24 hrs using annexin-V/FITC/propidium iodide staining by flow cytometry analysis (reference value: 0.51%); assay type: functional; in short: as §1
HepG2 [14] = assay: Induction of apoptosis in human HepG2 cells assessed as late apoptotic cells at 0.5 uM after 24 hrs using annexin-V/FITC/propidium iodide staining by flow cytometry analysis (reference value: 3.16%); assay type: functional; in short: as §1
HepG2 [15] = assay: Induction of apoptosis in human HepG2 cells assessed as early apoptotic cells at 0.5 uM after 24 hrs using annexin-V/FITC/propidium iodide staining by flow cytometry analysis (reference value: 2.05%); assay type: functional; in short: as §1
HepG2 [16] = assay: Induction of apoptosis in human HepG2 cells assessed as viable cells at 0.5 uM after 24 hrs using annexin-V/FITC/propidium iodide staining by flow cytometry analysis (reference value: 94.29%); assay type: functional; details: HepG2, 24 h, read-out: Activity; in short: as §1
HepG2 [17] = assay: Induction of apoptosis in human HepG2 cells assessed as necrotic cells at 0.5 uM after 24 hrs using annexin-V/FITC/propidium iodide staining by flow cytometry analysis (reference value: 0.51%); assay type: functional; in short: as §1
HepG2 [18] = assay: Induction of apoptosis in human HepG2 cells assessed as late apoptotic cells at 0.25 uM after 24 hrs using annexin-V/FITC/propidium iodide staining by flow cytometry analysis (reference value: 3.16%); assay type: functional; in short: as §1
HepG2 [19] = assay: Induction of apoptosis in human HepG2 cells assessed as morphological changes at 0.5 to 1 uM after 24 hrs using Hoechst 33258 staining by fluorescence microscopic analysis; assay type: functional, cell-based; in short: as §2
HepG2 [20] = assay: Ratio of berberine IC50 to compound IC50 for human HepG2 cells; assay type: functional
HepG2 [21] = assay: Cytotoxicity against human HepG2 cells after 24 to 72 hrs by MTT assay; assay type: functional, cell-based
In short: (§3)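 HepG2 cells exposed to a range of concentrations for 24, 48 and 72 h. Viability then read by MTT. Data are means ± SD of at least three replicates from three independent experiments.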

HepG2 [22] = assay: Cytotoxicity against human HepG2 cells by MTT assay; assay type: functional, cell-based; details: TDE = time-dependent effect; in short: as §3

| Structure (SMILES) | IC50 (HT-29 [2]) | IC50 (HT-29 [3]) | IC50 (HepG2 [4]) | IC50 (HepG2 [5]) | other results |
| --- | --- | --- | --- | --- | --- |
| CCCCCCCCCCCCOc1c(OC)ccc2cc3[n+](cc12)CCc1cc2c(cc1-3)OCO2.[Br-] | 0.28 µM | 0.93 µM | 0.26 µM | 0.1 µM | Activity [1]: <20% |
| COc1ccc2cc3[n+](cc2c1O)CCc1cc2c(cc1-3)OCO2 [BERBERRUBINE CHLORIDE] | > 50 µM | > 50 µM | > 50 µM | > 50 µM |  |
| COc1ccc2cc3[n+](cc2c1OCC=C(C)C)CCc1cc2c(cc1-3)OCO2 | 1.75 µM | 10.8 µM | 4.67 µM | 3.17 µM |  |
| COc1ccc2cc3[n+](cc2c1OC/C=C(\C)CCC=C(C)C)CCc1cc2c(cc1-3)OCO2 | 0.14 µM | 1.21 µM | 0.21 µM | 0.17 µM |  |
| COc1ccc2cc3[n+](cc2c1OC)CCc1cc2c(cc1-3)OCO2.[Cl-] [BERBERINE CHLORIDE] | 8.45 µM | > 20 µM | 11.2 µM | 8.32 µM | Activity (HepG2 [6]): 2.99%; viability at 0.25 µM (HepG2 [7]): 89.8%; Activity (HepG2 [8]): 0.84%; Activity (HepG2 [9]): Active; Activity (HepG2 [10]): 5.51%; Activity (HepG2 [11]): 3.77%; viability at 1 µM (HepG2 [12]): 88.8%; Activity (HepG2 [13]): 1.88%; Activity (HepG2 [14]): 4.49%; Activity (HepG2 [15]): 4.39%; viability at 0.5 µM (HepG2 [16]): 90%; Activity (HepG2 [17]): 1.17%; Activity (HepG2 [18]): 6.4% |
| CCCCCCCCOc1c(OC)ccc2cc3[n+](cc12)CCc1cc2c(cc1-3)OCO2 | 0.08 µM | 0.48 µM | 0.19 µM | 0.1 µM |  |
| CCCCOc1c(OC)ccc2cc3[n+](cc12)CCc1cc2c(cc1-3)OCO2 | 0.87 µM | 4.41 µM | 1.81 µM | 0.97 µM |  |
| COc1ccc2cc3[n+](cc2c1OC/C=C(\C)CC/C=C(\C)CCC=C(C)C)CCc1cc2c(cc1-3)OCO2.[Br-] | 0.27 µM | 1.82 µM | 0.21 µM | 0.08 µM | Activity (HepG2 [6]): 1.66%; viability at 0.25 µM (HepG2 [7]): 91.4%; Activity (HepG2 [8]): 3.73%; Activity (HepG2 [19]): Active; Ratio IC50 (HepG2 [20]): 104; Activity [1]: <20%; Activity (HepG2 [21]): Dose-dependent effect; Activity (HepG2 [22]): tde; Activity (HepG2 [10]): 11.28%; Activity (HepG2 [11]): 2.39%; viability at 1 µM (HepG2 [12]): 69.2%; Activity (HepG2 [13]): 17.08%; Activity (HepG2 [14]): 17.4%; Activity (HepG2 [15]): 8.71%; viability at 0.5 µM (HepG2 [16]): 71.4%; Activity (HepG2 [17]): 2.48%; Activity (HepG2 [18]): 3.2% |

— ChEMBL document CHEMBL2311303, “Synthesis and anticancer activity of a novel series of 9-O-substituted berberine derivatives: a lipophilic substitute role” (Bioorg Med Chem Lett, 2013)
